Measurements: ChEMBL document CHEMBL3792386, “Design, Synthesis, and Biological Evaluation of Novel Selenium (Se-NSAID) Molecules as Anticancer Agents” (J Med Chem, 2016)
Calls of active or inactive are those of the source. The rule behind the calls is not given here.

Columns and labels:
[1] = Antiproliferative activity against human PANC1 cells assessed as reduction in cell viability after 72 hrs by MTT assay; format: functional, cell-based; details: PANC-1, 72 h
Summary of the method: (§1)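 3000 cells/well incubated in triplicate with serial concentrations of compound for 24, 48 or 72 h at 37 °C. MTT (5.0 mg/mL solution) added 3 h before the end. Formazan dissolved in DMSO, absorbance read at 570 and 630 nm. Viability normalised to vehicle control. IC50 from non-linear regression (variable slope), mean ± SD of triplicates.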

MDA-MB-231 [2] = assay: Antiproliferative activity against human MDA-MB-231 cells assessed as reduction in cell viability after 48 hrs by MTT assay; format: functional, cell-based; details: MDA-MB-231, 48 h; summary of the method: as §1
[3] = Antiproliferative activity against human PANC1 cells assessed as reduction in cell viability after 24 hrs by MTT assay; format: functional, cell-based; details: PANC-1, 24 h; summary of the method: as §1
UACC-903 [4] = assay: Antiproliferative activity against human UACC-903 cells assessed as reduction in cell viability after 24 hrs by MTT assay; format: functional, cell-based; details: UACC-903, 24 h; summary of the method: as §1
MDA-MB-231 [5] = assay: Antiproliferative activity against human MDA-MB-231 cells assessed as reduction in cell viability after 24 hrs by MTT assay; format: functional, cell-based; details: MDA-MB-231, 24 h; summary of the method: as §1
UACC-903 [6] = assay: Antiproliferative activity against human UACC-903 cells assessed as reduction in cell viability after 48 hrs by MTT assay; format: functional, cell-based; details: UACC-903, 48 h; summary of the method: as §1
MDA-MB-231 [7] = assay: Antiproliferative activity against human MDA-MB-231 cells assessed as reduction in cell viability after 72 hrs by MTT assay; format: functional, cell-based; details: MDA-MB-231, 72 h; summary of the method: as §1
HT-29 [8] = assay: Antiproliferative activity against human HT-29 cells assessed as reduction in cell viability after 48 hrs by MTT assay; format: functional, cell-based; details: HT-29, 48 h; summary of the method: as §1
HT-29 [9] = assay: Antiproliferative activity against human HT-29 cells assessed as reduction in cell viability after 72 hrs by MTT assay; format: functional, cell-based; details: HT-29, 72 h; summary of the method: as §1
UACC-903 [10] = assay: Antiproliferative activity against human UACC-903 cells assessed as reduction in cell viability after 72 hrs by MTT assay; format: functional, cell-based; details: UACC-903, 72 h; summary of the method: as §1
HT-29 [11] = assay: Antiproliferative activity against human HT-29 cells assessed as reduction in cell viability after 24 hrs by MTT assay; format: functional, cell-based; details: HT-29, 24 h; summary of the method: as §1
[12] = Antiproliferative activity against human PANC1 cells assessed as reduction in cell viability after 48 hrs by MTT assay; format: functional, cell-based; details: PANC-1, 48 h; summary of the method: as §1
HCT-116 [13] = assay: Cytotoxicity against human HCT116 cells assessed as reduction in cell viability after 48 hrs MTT assay; format: functional, cell-based
Summary of the method: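 Cells (HCT116, nHDF in serum-free fibroblast medium with growth kit, or MEFs) exposed to increasing compound concentrations for 48 h at 37 °C. Viability read by MTT: 3000 cells/well, triplicate, MTT 3 h before end, formazan in DMSO, absorbance 570/630 nm. Mean ± SD.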

HCT-116 [14] = assay: Induction of cell death in human HCT116 cells at 1 mM after 24 hrs by ethidium bromide staining-based fluorescence microscopy; format: functional
Summary of the method: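 HCT116 cells were exposed for 24 h with a DMSO vehicle comparison, then trypsinized and stained with calcein-AM (live, esterase activity) and ethidium homodimer-1 (dead, lost membrane integrity). Fluorescence microscopy was done at 20X, and the percentage of dead cells was calculated as mean ±SD.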

## COc1ccc2cc([C@H](C)C(=O)O)ccc2c1 [NAPROXEN]
[1]
  IC50: > 50 µM
MDA-MB-231 [2]
  IC50: > 50 µM
[3]
  IC50: > 50 µM
UACC-903 [4]
  IC50: > 50 µM
MDA-MB-231 [5]
  IC50: > 50 µM
UACC-903 [6]
  IC50: > 50 µM
MDA-MB-231 [7]
  IC50: > 50 µM
HT-29 [8]
  IC50: > 50 µM
HT-29 [9]
  IC50: > 50 µM
UACC-903 [10]
  IC50: > 50 µM
HT-29 [11]
  IC50: > 50 µM
[12]
  IC50: > 50 µM

## C[Se]CC(NC(=O)c1ccccc1OC(C)=O)C(=O)O (stereo not given)
[1]
  IC50: 27.6 µM
MDA-MB-231 [2]
  IC50: > 50 µM
[3]
  IC50: > 50 µM
UACC-903 [4]
  IC50: > 50 µM
MDA-MB-231 [5]
  IC50: > 50 µM
UACC-903 [6]
  IC50: > 50 µM
MDA-MB-231 [7]
  IC50: > 50 µM
HT-29 [8]
  IC50: > 50 µM
HT-29 [9]
  IC50: > 50 µM
UACC-903 [10]
  IC50: > 50 µM
HT-29 [11]
  IC50: > 50 µM
[12]
  IC50: 26.1 µM

## CC(C)Cc1ccc(C(C)C(=O)O)cc1 (stereo not given) [IBUPROFEN]
[1]
  IC50: > 50 µM
MDA-MB-231 [2]
  IC50: > 50 µM
[3]
  IC50: > 50 µM
UACC-903 [4]
  IC50: > 50 µM
MDA-MB-231 [5]
  IC50: > 50 µM
UACC-903 [6]
  IC50: > 50 µM
MDA-MB-231 [7]
  IC50: > 50 µM
HT-29 [8]
  IC50: > 50 µM
HT-29 [9]
  IC50: > 50 µM
UACC-903 [10]
  IC50: > 50 µM
HT-29 [11]
  IC50: > 50 µM
[12]
  IC50: > 50 µM

## CC(=O)Oc1ccccc1C(=O)OCC[Se]C#N
[1]
  IC50: 15.1 µM
MDA-MB-231 [2]
  IC50: 23.8 µM
[3]
  IC50: 38.7 µM
UACC-903 [4]
  IC50: 33.9 µM
MDA-MB-231 [5]
  IC50: > 50 µM
UACC-903 [6]
  IC50: 14.5 µM
MDA-MB-231 [7]
  IC50: 34.3 µM
HT-29 [8]
  IC50: 30.9 µM
HT-29 [9]
  IC50: 20.2 µM
UACC-903 [10]
  IC50: 17.6 µM
HT-29 [11]
  IC50: 10.2 µM
[12]
  IC50: 36.1 µM

## CC(=O)Oc1ccccc1C(=O)[Se]CCBr
[1]
  IC50: > 50 µM
MDA-MB-231 [2]
  IC50: 18.7 µM
[3]
  IC50: 39.3 µM
UACC-903 [4]
  IC50: 22.7 µM
MDA-MB-231 [5]
  IC50: 23.7 µM
UACC-903 [6]
  IC50: 19.4 µM
MDA-MB-231 [7]
  IC50: 8.7 µM
HT-29 [8]
  IC50: 27.7 µM
HT-29 [9]
  IC50: 19.3 µM
UACC-903 [10]
  IC50: 10.2 µM
HT-29 [11]
  IC50: 28.5 µM
[12]
  IC50: > 50 µM

## COc1ccc2cc([C@H](C)C(=O)NCC[Se]C#N)ccc2c1
[1]
  IC50: > 50 µM
MDA-MB-231 [2]
  IC50: > 50 µM
[3]
  IC50: > 50 µM
UACC-903 [4]
  IC50: > 50 µM
MDA-MB-231 [5]
  IC50: > 50 µM
UACC-903 [6]
  IC50: > 50 µM
MDA-MB-231 [7]
  IC50: > 50 µM
HT-29 [8]
  IC50: > 50 µM
HT-29 [9]
  IC50: > 50 µM
UACC-903 [10]
  IC50: > 50 µM
HT-29 [11]
  IC50: > 50 µM
[12]
  IC50: > 50 µM

## CC(=O)Oc1ccccc1C(=O)O [ASPIRIN]
[1]
  IC50: > 50 µM
MDA-MB-231 [2]
  IC50: > 50 µM
[3]
  IC50: > 50 µM
UACC-903 [4]
  IC50: > 50 µM
MDA-MB-231 [5]
  IC50: > 50 µM
UACC-903 [6]
  IC50: > 50 µM
MDA-MB-231 [7]
  IC50: > 50 µM
HT-29 [8]
  IC50: > 50 µM
HT-29 [9]
  IC50: > 50 µM
UACC-903 [10]
  IC50: > 50 µM
HCT-116 [13]
  Activity: Active
HCT-116 [14]
  Activity: inactive
HT-29 [11]
  IC50: > 50 µM
[12]
  IC50: > 50 µM

## CC(=O)Oc1ccccc1C(=O)[Se]CC[Se]C#N
[1]
  IC50: 9.6 µM
MDA-MB-231 [2]
  IC50: 34.2 µM
[3]
  IC50: > 50 µM
UACC-903 [4]
  IC50: > 50 µM
MDA-MB-231 [5]
  IC50: > 50 µM
UACC-903 [6]
  IC50: 15.8 µM
MDA-MB-231 [7]
  IC50: 18.6 µM
HT-29 [8]
  IC50: 27.5 µM
HT-29 [9]
  IC50: 17.7 µM
UACC-903 [10]
  IC50: 12.7 µM
HT-29 [11]
  IC50: > 50 µM
[12]
  IC50: 18.9 µM

## O=c1[nH]cc(F)c(=O)[nH]1
HCT-116 [13]
  Activity: Active

## CC(=O)Oc1ccccc1C(=O)NCCSC#N
[1]
  IC50: 8.7 µM
MDA-MB-231 [2]
  IC50: > 50 µM
[3]
  IC50: > 50 µM
UACC-903 [4]
  IC50: > 50 µM
MDA-MB-231 [5]
  IC50: > 50 µM
UACC-903 [6]
  IC50: > 50 µM
MDA-MB-231 [7]
  IC50: > 50 µM
HT-29 [8]
  IC50: > 50 µM
HT-29 [9]
  IC50: > 50 µM
UACC-903 [10]
  IC50: > 50 µM
HT-29 [11]
  IC50: > 50 µM
[12]
  IC50: 17.7 µM

## CC(C)Cc1ccc(C(C)C(=O)NCC[Se]C#N)cc1 (stereo not given)
[1]
  IC50: > 50 µM
MDA-MB-231 [2]
  IC50: > 50 µM
[3]
  IC50: > 50 µM
UACC-903 [4]
  IC50: > 50 µM
MDA-MB-231 [5]
  IC50: > 50 µM
UACC-903 [6]
  IC50: > 50 µM
MDA-MB-231 [7]
  IC50: > 50 µM
HT-29 [8]
  IC50: > 50 µM
HT-29 [9]
  IC50: > 50 µM
UACC-903 [10]
  IC50: > 50 µM
HT-29 [11]
  IC50: > 50 µM
[12]
  IC50: > 50 µM

## CC(=O)Oc1ccccc1C(=O)[Se]CC[Se]C(=O)c1ccccc1OC(C)=O
[1]
  IC50: 3.4 µM
MDA-MB-231 [2]
  IC50: 11 µM
[3]
  IC50: 33.4 µM
UACC-903 [4]
  IC50: 17.2 µM
MDA-MB-231 [5]
  IC50: 18.6 µM
UACC-903 [6]
  IC50: 3.6 µM
MDA-MB-231 [7]
  IC50: 7.6 µM
HT-29 [8]
  IC50: 3.5 µM
HT-29 [9]
  IC50: 5.5 µM
UACC-903 [10]
  IC50: 3 µM
HT-29 [11]
  IC50: 18.6 µM
[12]
  IC50: 13.5 µM
